For assay [1], the system named is L1210. The experiment in a line: Tested for in vitro cell growth inhibition of L1210 cells. The format is functional, cell-based. The note with it: Mus musculus. An outline of the steps: (§1)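 L1210 cell number counted at 0, 48 and 96 h across a range of concentrations. Growth rate is the slope of semilog cell number vs time as percent of control (ratio of control to treated doubling time); the 48-96 h rate is used if growth slowed. IC50 halves growth rate. Top concentration 100 μM.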

A short description of assay [2]: Tested for the inhibition against KB cell growth. The format is functional, cell-based. The note with it: Homo sapiens. The procedure, abridged: (§2)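 KB cells (MEM/Hank's, 5% fetal bovine serum). Growth measured spectrophotometrically after crystal violet staining 2 days after drug treatment. IC50 from linear regression of percent inhibition vs log concentration.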

In assay [3] the test system is Human betaherpesvirus 5. The experiment in a line: Tested for antiviral activity against human cytomegalovirus by yield reduction assay. The format is functional.
In a further assay the test system is HFF. The experiment in a line: Tested for cytotoxicity in human foreskin fibroblasts at time of HCMV plaque enumeration. The format is functional, cell-based. An outline of the steps: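 HFF cells (MEM/Earle's, 10% fetal bovine serum), uninfected cells within HCMV plaque-reduction wells. Drug cytopathology scored visually at 30-fold magnification on a 0-4+ scale on the day of staining for plaque enumeration. IC50 from regression against log concentration.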

Assay [4] deals with Human betaherpesvirus 5. Nature of the assay: Tested for antiviral activity against human cytomegalovirus by plaque assay. Format: functional, organism-based. The procedure, abridged: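 Towne strain HCMV (plaque-purified P0) on HFF monolayers. Inoculum about 50 PFU in 0.2 mL; compounds dissolved in the overlay medium. IC50 from linear regression of percent inhibition vs log concentration. Ganciclovir positive control; assay sets rejected if it deviated >1.5 SD from its mean response.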

Assay [5] in a line: Tested for the inhibition of KB cell growth. Format: functional, cell-based. The conditions noted are these: Homo sapiens. The procedure, abridged:
as §2

For another assay, the system named is Human alphaherpesvirus 1. The experiment in a line: Tested for antiviral activity against Herpes simplex virus type-1 using enzyme immunoassay.
The test system of assay [6] is Calu-1. Nature of the assay: Tested for in vitro cell growth inhibition of CALU-1 cells. Format: functional, cell-based. The note with it: Homo sapiens. An outline of the steps: (§3)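 Adherent tumor lines in RPMI 1640 + 5% fetal bovine serum (UMSCC-10A: MEM-5). Cells/well: UMSCC-10A, CALU-1, NCI-H1437 and HT-29 2000; NCI-H460 1000; DLD-1 1000; SW-620 7500. Compound added 1 day after plating. Sulforhodamine B readout on day 5 (NCI-H460 and SW-620: day 4). IC50 halves growth rate vs control. Top concentration 100 μM.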

The species entered for assay [7] is Homo sapiens. The experiment in a line: Tested for in vitro cell growth inhibition of H.Ep. 2 cells. Format: functional, cell-based. The conditions noted are these: HEp-2. An outline of the steps: (§4)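 H.Ep.2 cells grown in MEM/Earle's with 15% heat-inactivated calf serum, 5% CO2. 2000 cells/well plated in 5% calf serum; compound added 1 day later. […] Top concentration 100 μM.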

Assay [8] is described as follows: Tested for in vitro cell growth inhibition of NCI-H1437. The format is functional. The conditions noted are these: Homo sapiens. The procedure, abridged: as §3
Assay [9] deals with NCI-H460. The experiment in a line: Tested for in vitro cell growth inhibition of NCI-H460. Format: functional, cell-based. The conditions noted are these: Homo sapiens. An outline of the steps:
as §3

Assay [10] can be described thus: Tested for in vitro cell growth inhibition of […] cells. Format: functional, cell-based. The conditions noted are these: Homo sapiens. An outline of the steps: as §3
The test system of assay [11] is NCI-H460. Nature of the assay: Tested for in vitro cell growth inhibition of NCI-H460 cells. Format: functional, cell-based. The conditions noted are these: Homo sapiens. The procedure, abridged: as §3
The species entered for assay [12] is Homo sapiens. Nature of the assay: Tested for in vitro cell growth inhibition of H.Ep. 2 cells; No significant effect. Format: functional, cell-based. An outline of the steps: as §4
For assay [13], the system named is NCI-H417. Nature of the assay: Tested for in vitro cell growth inhibition of NCI-N417 cells; No significant effect. The format is functional, cell-based, Homo sapiens.
The nature of assay [14]: Tested for in vitro cell growth inhibition of NCI-H146 cells; No significant effect. Format: functional, cell-based, Homo sapiens.
Assay [15] has as its system Calu-1. Nature of the assay: Tested for in vitro cell growth inhibition of CALU-1 cells; No significant effect. Format: functional, cell-based, Homo sapiens. The procedure, abridged: as §3
Assay [16] is filed under the species Homo sapiens. The experiment in a line: Tested for in vitro cell growth inhibition of H. Ep. 2 cells; No significant effect. Format: functional, cell-based. The procedure, abridged:
as §4

Assay [17] concerns L1210. Nature of the assay: Tested for in vitro cell growth inhibition of L1210 cells; No significant effect. Format: functional, cell-based, Mus musculus. An outline of the steps: as §1
Another assay has as its system DLD-1. The experiment in a line: Tested for in vitro cell growth inhibition of DLD-1 cells. The format is functional, cell-based. The note with it: Homo sapiens. An outline of the steps:
as §3

Another assay has as its system HT-29. The experiment in a line: Tested for in vitro cell growth inhibition of HT-29 cells. The format is functional, cell-based. The note with it: Homo sapiens. The procedure, abridged:
as §3

Assay [18] deals with NCI-H417. The experiment in a line: Tested for in vitro cell growth inhibition of NCI-N417 cells. The format is functional, cell-based. The note with it: Homo sapiens.
A short description of assay [19]: Tested for in vitro cell growth inhibition of NCI-H146 cells. The format is functional, cell-based. The conditions noted are these: Homo sapiens.
For a further assay, the system named is SW-620. The experiment in a line: Tested for in vitro cell growth inhibition of SW-620 cells. Format: functional, cell-based. The conditions noted are these: Homo sapiens. An outline of the steps:
as §3

A short description of assay [20]: Tested for in vitro cell growth inhibition of UMSCC-10A cells. Format: functional, cell-based. The conditions noted are these: Homo sapiens. The procedure, abridged: as §3
The nature of assay [21]: Tested for in vitro cell growth inhibition of NCI-H1437 cells. Format: functional, cell-based. The conditions noted are these: Homo sapiens. An outline of the steps: as §3

Broadly, the IC50 is the midpoint of a concentration-inhibition curve. A low value points to inhibition by little substance. Take `Nc1ncnc2c1ccn2[C@@H]1O[C@H](CO)[C@@H](O)[C@H]1O` [TUBERCIDIN]: the half-maximal inhibitory concentration (IC50) is 43 nM in the assay on L1210 [1] and 1000 nM in assay [2].

Broadly, the IC90 is the concentration needed for an effect of 90%. Lower therefore signals an effect from little substance. `Nc1nc2c(ncn2COC(CO)CO)c(=O)[nH]1` [GANCICLOVIR] returned an IC90 in the assay with Human betaherpesvirus 5 [3] of 1800 nM. The IC50 in the assay with HFF was more than 100000 nM; in the assay with Human betaherpesvirus 5 [4] it was 7700 nM; in [5] it was more than 100000 nM; in the assay on Human alphaherpesvirus 1 it was 3500 nM.

As for `Nc1nnc(O)c2c1c(Cl)cn2C1O[C@H](CO)[C@@H](O)[C@H]1O` (stereo partly specified), in the assay on Human betaherpesvirus 5 [3], the 90% effect level (IC90) was put at 700 nM. In addition, the IC50 worked out at 2100 nM in the assay with HFF; 230 nM in the assay with L1210 [1]; 200 nM in the assay on Human betaherpesvirus 5 [4]; 6100 nM in assay [5]; 6800 nM with Human alphaherpesvirus 1.

For the compound `Nc1n[nH]c(=O)c2c1c(Br)cn2[C@@H]1O[C@H](CO)[C@@H](O)[C@H]1O`, the IC50 with Calu-1 [6] was determined as 230 nM; in the assay filed under Homo sapiens [7], 200 nM; with HFF, 2500 nM; in the assay on L1210 [1] it was 100 nM; in [8], 500 nM; in the assay on NCI-H460 [9] it was 500 nM. Moreover, the IC50 is 1300 nM in assay [10], 100 nM in the assay with Human betaherpesvirus 5 [4], less than 1200 nM in assay [5] and 2000 nM in the assay on Human alphaherpesvirus 1. Besides, the IC90 in the assay with Human betaherpesvirus 5 [3] turned out to be 40 nM.

Compound `Nc1ncnc2c1c(Br)cn2[C@@H]1O[C@H](CO)[C@@H](O)[C@H]1O` had an IC90 in the assay on Human betaherpesvirus 5 [3] of 3500 nM. Moreover, the half-inhibitory concentration (IC50) was found to be 1200 nM with HFF and 3000 nM in assay [5].

`Nc1nncc2c1c(Br)cn2C1O[C@H](CO)[C@@H](O)[C@H]1O` (stereo partly specified): the IC50 was determined as 11000 nM with Calu-1 [6]; 100000 nM in the assay on HFF; 11000 nM in the assay with NCI-H460 [11]; 121000 nM in the assay on Human betaherpesvirus 5 [4]; 12000 nM in [5]. The same compound had an IC90 in the assay on Human betaherpesvirus 5 [3] of 1400 nM.

Regarding `Nc1nnc(O)c2c1ccn2[C@@H]1O[C@H](CO)[C@@H](O)[C@H]1O`, the IC50 entry is “Not Active” in the assay listed under Homo sapiens [12]; more than 100000 nM with HFF; 74000 nM with L1210 [1]; “Not Active” in the assay with NCI-H417 [13]; “Not Active” in assay [14]; “Not Active” in the assay with Calu-1 [15]. The IC50 was more than 100000 nM in the assay on Human betaherpesvirus 5 [4] and 90000 nM in the assay on Human alphaherpesvirus 1.

`Nc1nncc2c1ccn2C1O[C@H](CO)[C@@H](O)[C@H]1O` (stereo partly specified): the 50% inhibitory concentration (IC50) entry was “Not Active” in the assay filed under Homo sapiens [16]; more than 100000 nM in the assay with HFF; “Not Active” in the assay with L1210 [17]; more than 100000 nM with Human betaherpesvirus 5 [4]; more than 100000 nM in the assay with Human alphaherpesvirus 1.

`Nc1nnc(O)c2c1c(I)cn2C1O[C@H](CO)[C@@H](O)[C@H]1O` (stereo partly specified): the IC50 in the assay with Calu-1 [6] was 70 nM; in the assay on DLD-1, 70 nM; in the assay listed under Homo sapiens [7], 76 nM; with HFF, 1000 nM; in the assay on HT-29 it was 500 nM; with L1210 [1], 80 nM. Moreover, the IC50 with NCI-H417 [18] was 280 nM; in the assay with NCI-H460 [11], 200 nM; in [19] it was 420 nM; in the assay on SW-620, 230 nM; in assay [20] it was 2500 nM; in the assay on Human betaherpesvirus 5 [4], 400 nM. For the same compound, the IC50 in assay [21] came to 130 nM; in assay [5] it was 1200 nM; in the assay on Human alphaherpesvirus 1, 4500 nM. Besides, it took 20 nM to reach the 90% level in the assay on Human betaherpesvirus 5 [3] (IC90).

As for `O=c1[nH][nH]c(=O)c2c1ccn2[C@@H]1O[C@H](CO)[C@@H](O)[C@H]1O`, the IC50 with HFF is more than 100000 nM; in the assay with L1210 [17] it was “Not Active”; in the assay on Human betaherpesvirus 5 [4] it was more than 100000 nM; with Human alphaherpesvirus 1 it was more than 100000 nM.
